Laboratory results published in ChEMBL document CHEMBL1156753, “Structural studies of pterin-based inhibitors of dihydropteroate synthase” (J Med Chem, 2010).

Assays:
[1] = target: T1, Dihydropteroate synthase (Bacillus anthracis) (UniProt Q81VW8); assay: Inhibition of Bacillus anthracis DHPS expressed in Escherichia coli BL21 (DE3) at 500 uM after 30 mins
T1 sequence (whole entry): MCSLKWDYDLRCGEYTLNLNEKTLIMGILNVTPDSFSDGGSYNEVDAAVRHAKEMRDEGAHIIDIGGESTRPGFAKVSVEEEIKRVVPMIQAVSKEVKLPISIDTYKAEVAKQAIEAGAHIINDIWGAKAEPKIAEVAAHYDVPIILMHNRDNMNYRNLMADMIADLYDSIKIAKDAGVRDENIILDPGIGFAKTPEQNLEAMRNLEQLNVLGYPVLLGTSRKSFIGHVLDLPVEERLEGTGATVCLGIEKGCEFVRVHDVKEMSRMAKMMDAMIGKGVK
How it was run: (§1)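 Reaction held 5 μM 14C pABA, 10 μM enzymatically prepared dihydropterin diphosphate, 10 mM MgCl2, 2% DMSO, 50 mM HEPES pH 7.6, 10 ng DHPS. Product was separated by PEI-cellulose TLC and quantified by phosphorimaging as percent inhibition.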

[2] = target: T1, Dihydropteroate synthase (Bacillus anthracis); assay: Inhibition of Bacillus anthracis DHPS expressed in Escherichia coli BL21 (DE3) at 250 uM after 30 mins; how it was run: as §1
Dihydropteroate synthase [3] = target: T2, Dihydropteroate synthase (Bacillus anthracis, UniProt Q81VW8); assay: Inhibition of Bacillus anthracis DHPS expressed in Escherichia coli BL21 (DE3) after 30 mins
T2 sequence (Q81VW8 whole entry): T1 sequence (whole entry)
How it was run: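 Radiometric assay at 37 °C for 30 min: 5 μM 14C pABA, 10 μM enzymatically prepared dihydropterin diphosphate, 10 mM MgCl2, 2% DMSO, 50 mM HEPES pH 7.6, 5 ng DHPS, over a range of inhibitor concentrations. The reaction was stopped with acetic acid on ice. 14C dihydropteroate was separated from pABA by PEI-cellulose TLC and quantified by phosphorimaging. IC50 was obtained by curve fitting.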

Dihydropteroate synthase [4] = target: T2, Dihydropteroate synthase; assay: Binding affinity to Bacillus anthracis DHPS expressed in Escherichia coli BL21 (DE3) after 30 mins by isothermal titration calorimetry
How it was run: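 ITC at 25 °C in 40 mM HEPES, 4 mM MgCl2, pH 7.6; 5% DMSO added to the buffer for the inhibitor titration. Protein was dialyzed against 50 mM HEPES, 5 mM MgCl2, pH 7.6. Nineteen injections of 500 μM ligand went into 20 μM DHPS. Kd was fitted to a one-site binding model.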

Compound | inhibition [1] | inhibition [2] | IC50 (Dihydropteroate synthase [3]) | Kd (Dihydropteroate synthase [4])
Nc1ncc(Oc2ccccc2)c(=O)[nH]1 | 37% |  |  | 
Nc1nc2[nH]c(S)nc2c(=O)[nH]1 |  | 0% |  | 
CNc1nc(N)[nH]c(=O)c1[N+](=O)[O-] | 53% |  |  | 
Nc1nc2c(c(=O)[nH]1)N=C(CCNc1ccc(C(=O)O)cc1)CN2 | 100% |  | 25.9 µM | 
Nc1nc(NCCCOc2ccc(C(=O)O)cc2)c(N=O)c(=O)[nH]1 | 79% |  |  | 
Nc1nc2[nH]c(=O)c(C(=O)O)nc2c(=O)[nH]1 | 70% |  | 269 µM | 
Cn1c(=O)c2nc(C(=O)O)c(=O)[nH]c2n(C)c1=O | 33% |  |  | 
CN1CC=Nc2c1nc(N)[nH]c2=O | 76% |  | 86.7 µM | 
Cn1c(=O)c2nc(C=O)c(=O)[nH]c2n(C)c1=O | 44% |  |  | 
Nc1nc2ncc(C(=O)O)nc2c(=O)[nH]1 | 37% |  |  | 
Nc1nc(N)c(N=O)c(=O)[nH]1 |  | 81% | 8 µM | 
Nc1ccc(C(=O)O)cc1 [AMINOBENZOIC ACID] |  |  |  | 5.62 µM
CC1CNc2nc(N)[nH]c(=O)c2N1 (centres undefined) | 67% |  |  | 
CN1CC(CC(C)(C)O)=Nc2c1nc(N)[nH]c2=O | 54% |  | 215 µM | 
CC(C(=O)O)c1nn(C)c2nc(N)[nH]c(=O)c2c1=O (centres undefined) | 97% |  | 19.8 µM | 
Nc1nc2nc3c(nc2c(=O)[nH]1)CCCC3 | 31% |  |  | 
Nc1nc(N)c([N+](=O)[O-])c(=O)[nH]1 |  | 80% | 109 µM | 
CN1CC(C(=O)O)=Nc2c1nc(N)[nH]c2=O |  | 93% | 32.4 µM | 5.26 µM
Nc1nnc(N)c2[nH]cnc12 | 32% |  | > 500 µM | 
NC(=O)c1nc[nH]c1C(N)=O | 32% |  |  | 
Nc1ccc2nc(CCc3nc4ccc(N)cc4[nH]3)[nH]c2c1 | 62% |  |  | 
Cc1cc(/C=C2/C(=O)N=C(O)N=C2O)c(C)n1C | 35% |  |  | 
Nc1nc2ncc(CCNc3ccc(C(=O)O)cc3)nc2c(=O)[nH]1 | 76% |  | 87.1 µM | 
